# Results taken from ChEMBL document CHEMBL4765413, “Discovery of novel anti-angiogenesis agents. Part 11: Development of PROTACs based on active molecules with potency of promoting vascular normalization” (Eur J Med Chem, 2020).
# What was measured:
# [1] = test system: EA.hy 926; assay: Antiangiogenic activity in human EA.hy 926 cells measured after 24 hrs by MTT assay; settings: EA.hy 926, 24 h
# [2] = biological target: Vascular endothelial growth factor receptor 2 (Homo sapiens, UniProt P35968); assay: Inhibition of recombinant human N-terminal GST-tagged VEGFR2 (789 to end residues) expressed in baculovirus infected Sf9 insect cells using Poly (4:1 Glu, Tyr) as substrate incubated for 1 hr by ADP-Glo luminescent assay
# Chain of Vascular endothelial growth factor receptor 2 (P35968 whole entry): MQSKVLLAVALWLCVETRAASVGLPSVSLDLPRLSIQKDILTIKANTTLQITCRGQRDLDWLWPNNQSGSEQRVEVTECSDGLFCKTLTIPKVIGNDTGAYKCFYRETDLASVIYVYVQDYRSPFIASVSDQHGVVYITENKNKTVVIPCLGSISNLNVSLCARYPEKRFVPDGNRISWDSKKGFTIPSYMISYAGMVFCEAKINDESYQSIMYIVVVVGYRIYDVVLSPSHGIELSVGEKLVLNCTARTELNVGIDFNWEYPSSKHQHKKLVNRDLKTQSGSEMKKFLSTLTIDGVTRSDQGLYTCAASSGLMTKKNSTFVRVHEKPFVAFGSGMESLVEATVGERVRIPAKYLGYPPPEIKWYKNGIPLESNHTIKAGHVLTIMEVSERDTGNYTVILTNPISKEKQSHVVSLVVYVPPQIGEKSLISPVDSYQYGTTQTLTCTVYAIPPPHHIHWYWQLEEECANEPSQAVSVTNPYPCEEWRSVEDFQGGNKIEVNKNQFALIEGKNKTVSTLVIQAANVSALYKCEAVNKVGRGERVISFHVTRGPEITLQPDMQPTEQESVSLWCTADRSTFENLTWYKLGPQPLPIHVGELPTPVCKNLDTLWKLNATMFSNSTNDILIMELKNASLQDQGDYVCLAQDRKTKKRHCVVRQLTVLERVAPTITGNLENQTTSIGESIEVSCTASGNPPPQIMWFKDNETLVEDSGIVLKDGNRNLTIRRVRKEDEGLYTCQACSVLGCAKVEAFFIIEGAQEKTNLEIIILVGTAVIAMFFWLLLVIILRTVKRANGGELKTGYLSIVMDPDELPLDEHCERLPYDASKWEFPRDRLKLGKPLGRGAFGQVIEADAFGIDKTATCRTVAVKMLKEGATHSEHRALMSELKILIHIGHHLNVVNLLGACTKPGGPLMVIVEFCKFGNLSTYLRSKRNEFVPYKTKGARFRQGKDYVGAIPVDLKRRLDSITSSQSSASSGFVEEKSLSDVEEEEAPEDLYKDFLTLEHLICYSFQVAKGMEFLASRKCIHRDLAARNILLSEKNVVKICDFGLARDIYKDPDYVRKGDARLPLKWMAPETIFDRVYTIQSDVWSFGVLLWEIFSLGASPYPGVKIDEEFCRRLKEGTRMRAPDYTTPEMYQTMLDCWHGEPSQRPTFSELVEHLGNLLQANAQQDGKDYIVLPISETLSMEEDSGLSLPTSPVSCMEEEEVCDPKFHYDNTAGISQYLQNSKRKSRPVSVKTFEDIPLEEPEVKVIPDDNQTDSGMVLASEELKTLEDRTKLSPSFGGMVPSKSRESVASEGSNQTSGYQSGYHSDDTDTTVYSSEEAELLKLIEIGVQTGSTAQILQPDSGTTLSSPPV
# [3] = test system: HEK293; assay: Cytotoxicity against HEK293 cells measured after 24 hrs by MTT assay; format: cell-based; settings: human, hek293, 24 h
# [4] = test system: EA.hy 926; assay: Induction of apoptosis in human EA.hy 926 cells assessed as late apoptotic cells at 40 uM measured after 72 hrs by Annexin V-FITC/propidium iodide staining based flow cytometry (reference value: 5.34%)
# [5] = biological target: T1, von Hippel-Lindau disease tumor suppressor/Vascular endothelial growth factor receptor 2 (Homo sapiens) (UniProt P35968+P40337); assay: Protac activity at VHL/VEGFR2 in human EA.hy 926 cells assessed as induction of VEGFR2 degradation measured after 24 to 72 hrs by Western blot analysis; format: cell-based; settings: time 24-72 hrs
# T1 sequence (P35968 20-1356 limits assumed): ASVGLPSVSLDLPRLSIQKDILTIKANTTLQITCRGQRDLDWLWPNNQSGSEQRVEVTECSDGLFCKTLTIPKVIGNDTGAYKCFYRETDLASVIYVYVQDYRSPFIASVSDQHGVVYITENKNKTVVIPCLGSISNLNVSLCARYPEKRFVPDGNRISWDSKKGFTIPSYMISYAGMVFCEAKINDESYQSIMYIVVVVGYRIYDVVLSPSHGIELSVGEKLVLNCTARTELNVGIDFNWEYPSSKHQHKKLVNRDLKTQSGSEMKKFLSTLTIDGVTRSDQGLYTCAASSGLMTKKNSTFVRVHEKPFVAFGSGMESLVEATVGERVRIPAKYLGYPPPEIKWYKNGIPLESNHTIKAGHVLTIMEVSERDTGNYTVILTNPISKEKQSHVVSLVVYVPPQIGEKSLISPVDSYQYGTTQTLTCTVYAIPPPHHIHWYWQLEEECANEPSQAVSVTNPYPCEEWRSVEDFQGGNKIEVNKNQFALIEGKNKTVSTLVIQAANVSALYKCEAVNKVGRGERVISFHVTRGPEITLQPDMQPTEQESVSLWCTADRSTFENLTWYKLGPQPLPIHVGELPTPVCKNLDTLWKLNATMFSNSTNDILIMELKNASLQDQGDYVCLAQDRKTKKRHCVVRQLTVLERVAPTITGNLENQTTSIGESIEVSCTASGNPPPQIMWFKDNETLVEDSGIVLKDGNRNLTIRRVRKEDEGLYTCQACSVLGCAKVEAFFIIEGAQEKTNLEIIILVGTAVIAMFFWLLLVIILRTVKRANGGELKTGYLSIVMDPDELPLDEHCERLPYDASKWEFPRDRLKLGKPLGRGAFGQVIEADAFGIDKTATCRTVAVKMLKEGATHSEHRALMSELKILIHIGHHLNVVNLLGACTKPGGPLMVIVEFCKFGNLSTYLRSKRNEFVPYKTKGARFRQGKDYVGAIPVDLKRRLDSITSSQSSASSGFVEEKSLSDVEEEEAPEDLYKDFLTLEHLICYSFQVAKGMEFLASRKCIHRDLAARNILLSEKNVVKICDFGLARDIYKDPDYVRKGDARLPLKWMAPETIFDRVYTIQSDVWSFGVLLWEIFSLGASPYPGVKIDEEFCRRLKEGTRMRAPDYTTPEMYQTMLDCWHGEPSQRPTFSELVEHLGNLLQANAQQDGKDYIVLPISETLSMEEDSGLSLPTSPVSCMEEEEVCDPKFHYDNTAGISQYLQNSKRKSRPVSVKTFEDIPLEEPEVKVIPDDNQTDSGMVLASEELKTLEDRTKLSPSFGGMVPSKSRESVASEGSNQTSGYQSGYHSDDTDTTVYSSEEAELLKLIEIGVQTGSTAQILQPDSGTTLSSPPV
# T1 sequence (P40337 whole entry partner): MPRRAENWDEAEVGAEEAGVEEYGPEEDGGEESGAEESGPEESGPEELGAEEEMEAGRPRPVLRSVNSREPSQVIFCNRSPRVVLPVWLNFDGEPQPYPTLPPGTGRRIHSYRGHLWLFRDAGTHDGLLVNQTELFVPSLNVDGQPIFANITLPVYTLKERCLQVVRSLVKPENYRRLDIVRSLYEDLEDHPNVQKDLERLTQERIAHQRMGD
# Outline: (§1)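 EA.hy926 cells were exposed to DMSO vehicle or test compound, then lysed in SDS sample buffer and normalized by BCA protein assay. Equal protein amounts were run on SDS-PAGE and transferred to PVDF. Membranes were blocked in 5% milk/TBS-Tween and probed with anti-VEGFR-2 (1:500), with GAPDH (1:10000) as loading control. Detection used HRP secondary and ECL, with densitometric quantification.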
# [6] = test system: EA.hy 926; assay: Induction of apoptosis in human EA.hy 926 cells assessed as early apoptotic cells at 20 uM measured after 72 hrs by Annexin V-FITC/propidium iodide staining based flow cytometry (reference value: 3.4%); format: functional
# [7] = test system: EA.hy 926; assay: Cell cycle arrest in human EA.hy 926 cells assessed as accumulation at G2 phase at 0.1 uM measured after 72 hrs by propidium iodide staining based flow cytometry (reference value: 25.83%); format: functional
# [8] = test system: EA.hy 926; assay: Induction of apoptosis in human EA.hy 926 cells assessed as necrotic cells at 1 uM measured after 72 hrs by Annexin V-FITC/propidium iodide staining based flow cytometry (reference value: 2.65%); format: functional
# [9] = test system: EA.hy 926; assay: Cell cycle arrest in human EA.hy 926 cells assessed as accumulation at G1 phase at 40 uM measured after 72 hrs by propidium iodide staining based flow cytometry (reference value: 59.78%); format: functional
# [10] = test system: EA.hy 926; assay: Induction of apoptosis in human EA.hy 926 cells assessed as late apoptotic cells at 10 uM measured after 72 hrs by Annexin V-FITC/propidium iodide staining based flow cytometry (reference value: 5.34%)
# [11] = test system: EA.hy 926; assay: Induction of apoptosis in human EA.hy 926 cells assessed as early apoptotic cells at 40 uM measured after 72 hrs by Annexin V-FITC/propidium iodide staining based flow cytometry (reference value: 3.4%); format: functional
# [12] = test system: EA.hy 926; assay: Cell cycle arrest in human EA.hy 926 cells assessed as accumulation at G1 phase at 0.1 uM measured after 72 hrs by propidium iodide staining based flow cytometry (reference value: 59.78%); format: functional
# [13] = test system: EA.hy 926; assay: Cell cycle arrest in human EA.hy 926 cells assessed as accumulation at G1 phase at 10 uM measured after 72 hrs by propidium iodide staining based flow cytometry (reference value: 59.78%); format: functional
# [14] = test system: EA.hy 926; assay: Induction of apoptosis in human EA.hy 926 cells assessed as viable cells at 1 uM measured after 72 hrs by Annexin V-FITC/propidium iodide staining based flow cytometry (reference value: 88.6%); format: functional; settings: read-out: Activity
# [15] = test system: EA.hy 926; assay: Cell cycle arrest in human EA.hy 926 cells assessed as accumulation at S phase at 40 uM measured after 72 hrs by propidium iodide staining based flow cytometry (reference value: 14.39%); format: functional
# [16] = biological target: T1, von Hippel-Lindau disease tumor suppressor/Vascular endothelial growth factor receptor 2 (Homo sapiens); assay: Protac activity at VHL/VEGFR2 in human EA.hy 926 cells assessed as induction of VEGFR2 degradation at 40 uM measured after 24 to 48 hrs by Western blot analysis relative to control; format: cell-based; settings: time 24-48 hrs; outline: as §1
# [17] = test system: EA.hy 926; assay: Cell cycle arrest in human EA.hy 926 cells assessed as accumulation at G2 phase at 20 uM measured after 72 hrs by propidium iodide staining based flow cytometry (reference value: 25.83%); format: functional
# [18] = test system: EA.hy 926; assay: Induction of apoptosis in human EA.hy 926 cells assessed as early apoptotic cells at 1 uM measured after 72 hrs by Annexin V-FITC/propidium iodide staining based flow cytometry (reference value: 3.4%); format: functional
# [19] = test system: EA.hy 926; assay: Induction of apoptosis in human EA.hy 926 cells assessed as necrotic cells at 20 uM measured after 72 hrs by Annexin V-FITC/propidium iodide staining based flow cytometry (reference value: 2.65%); format: functional
# [20] = test system: EA.hy 926; assay: Induction of apoptosis in human EA.hy 926 cells assessed as viable cells at 20 uM measured after 72 hrs by Annexin V-FITC/propidium iodide staining based flow cytometry (reference value: 88.6%); format: functional; settings: read-out: Activity
# [21] = test system: EA.hy 926; assay: Induction of apoptosis in human EA.hy 926 cells assessed as late apoptotic cells at 1 uM measured after 72 hrs by Annexin V-FITC/propidium iodide staining based flow cytometry (reference value: 5.34%)
# [22] = test system: EA.hy 926; assay: Cell cycle arrest in human EA.hy 926 cells assessed as accumulation at G2 phase at 40 uM measured after 72 hrs by propidium iodide staining based flow cytometry (reference value: 25.83%); format: functional
# [23] = test system: EA.hy 926; assay: Induction of apoptosis in human EA.hy 926 cells assessed as viable cells at 40 uM measured after 72 hrs by Annexin V-FITC/propidium iodide staining based flow cytometry (reference value: 88.6%); format: functional; settings: read-out: Activity
# [24] = test system: EA.hy 926; assay: Induction of apoptosis in human EA.hy 926 cells assessed as late apoptotic cells at 0.1 uM measured after 72 hrs by Annexin V-FITC/propidium iodide staining based flow cytometry (reference value: 5.34%)
# [25] = test system: EA.hy 926; assay: Induction of apoptosis in human EA.hy 926 cells measured after 72 hrs by Annexin V-FITC/propidium iodide staining based flow cytometry; format: functional, cell-based
# [26] = test system: EA.hy 926; assay: Cell cycle arrest in human EA.hy 926 cells assessed as accumulation at S phase at 20 uM measured after 72 hrs by propidium iodide staining based flow cytometry (reference value: 14.39%); format: functional
# [27] = test system: EA.hy 926; assay: Induction of apoptosis in human EA.hy 926 cells assessed as necrotic cells at 40 uM measured after 72 hrs by Annexin V-FITC/propidium iodide staining based flow cytometry (reference value: 2.65%); format: functional
# [28] = test system: EA.hy 926; assay: Cell cycle arrest in human EA.hy 926 cells assessed as accumulation at G2 phase at 1 uM measured after 72 hrs by propidium iodide staining based flow cytometry (reference value: 25.83%); format: functional
# [29] = test system: EA.hy 926; assay: Induction of apoptosis in human EA.hy 926 cells assessed as early apoptotic cells at 10 uM measured after 72 hrs by Annexin V-FITC/propidium iodide staining based flow cytometry (reference value: 3.4%); format: functional
# [30] = test system: EA.hy 926; assay: Cell cycle arrest in human EA.hy 926 cells assessed as accumulation at G1 phase at 1 uM measured after 72 hrs by propidium iodide staining based flow cytometry (reference value: 59.78%); format: functional
# [31] = test system: EA.hy 926; assay: Cell cycle arrest in human EA.hy 926 cells assessed as accumulation at S phase at 0.1 uM measured after 72 hrs by propidium iodide staining based flow cytometry (reference value: 14.39%); format: functional
# [32] = test system: EA.hy 926; assay: Induction of apoptosis in human EA.hy 926 cells assessed as viable cells at 0.1 uM measured after 72 hrs by Annexin V-FITC/propidium iodide staining based flow cytometry (reference value: 88.6%); format: functional; settings: read-out: Activity
# [33] = test system: EA.hy 926; assay: Induction of apoptosis in human EA.hy 926 cells assessed as necrotic cells at 10 uM measured after 72 hrs by Annexin V-FITC/propidium iodide staining based flow cytometry (reference value: 2.65%); format: functional
# [34] = test system: EA.hy 926; assay: Cell cycle arrest in human EA.hy 926 cells assessed as accumulation at G1 phase at 20 uM measured after 72 hrs by propidium iodide staining based flow cytometry (reference value: 59.78%); format: functional
# [35] = test system: EA.hy 926; assay: Cell cycle arrest in human EA.hy 926 cells assessed as accumulation at S phase at 10 uM measured after 72 hrs by propidium iodide staining based flow cytometry (reference value: 14.39%); format: functional
# [36] = test system: EA.hy 926; assay: Cell cycle arrest in human EA.hy 926 cells assessed as accumulation at S phase at 1 uM measured after 72 hrs by propidium iodide staining based flow cytometry (reference value: 14.39%); format: functional
# [37] = test system: EA.hy 926; assay: Induction of apoptosis in human EA.hy 926 cells assessed as necrotic cells at 0.1 uM measured after 72 hrs by Annexin V-FITC/propidium iodide staining based flow cytometry (reference value: 2.65%); format: functional
# [38] = test system: EA.hy 926; assay: Cell cycle arrest in human EA.hy 926 cells assessed as accumulation at G2 phase at 10 uM measured after 72 hrs by propidium iodide staining based flow cytometry (reference value: 25.83%); format: functional
# [39] = test system: EA.hy 926; assay: Induction of apoptosis in human EA.hy 926 cells assessed as late apoptotic cells at 20 uM measured after 72 hrs by Annexin V-FITC/propidium iodide staining based flow cytometry (reference value: 5.34%)
# [40] = test system: EA.hy 926; assay: Induction of apoptosis in human EA.hy 926 cells assessed as early apoptotic cells at 0.1 uM measured after 72 hrs by Annexin V-FITC/propidium iodide staining based flow cytometry (reference value: 3.4%); format: functional
# [41] = test system: EA.hy 926; assay: Induction of apoptosis in human EA.hy 926 cells assessed as viable cells at 10 uM measured after 72 hrs by Annexin V-FITC/propidium iodide staining based flow cytometry (reference value: 88.6%); format: functional; settings: read-out: Activity
smiles,measurement,setting,value
CC(C)c1cccc(NC(=O)Nc2cccc(-c3cccc4[nH]nc(N)c34)c2)c1,IC50,[1],51.6 µM
Cc1ccc(F)c(NC(=O)Nc2ccc(-c3cccc4[nH]nc(N)c34)cc2)c1 [LINIFANIB],IC50,[1],2.48 µM
Cc1ncsc1-c1ccc(CNC(=O)[C@@H]2C[C@@H](O)CN2C(=O)[C@@H](NC(=O)CCCCCC(=O)n2nc(N)c3c(-c4cccc(NC(=O)Nc5cccc(C(C)C)c5)c4)cccc32)C(C)(C)C)cc1,IC50,[2],> 1 µM
same,IC50,[1],> 100 µM
same,Activity,[3],Non-Toxic
Cc1ccc(F)c(NC(=O)Nc2ccc(-c3cccc4c3c(N)nn4C(=O)CCCCCCCCCCC(=O)N[C@H](C(=O)N3C[C@H](O)C[C@H]3C(=O)NCc3ccc(-c4scnc4C)cc3)C(C)(C)C)cc2)c1,late apoptotic cells %,[4],64.2%
same,Activity,[5],Dose-dependent effect
same,Activity,[6],18.2%
same,Activity,[7],23.48%
same,Activity,[8],4.12%
same,Activity,[9],25.98%
same,late apoptotic cells %,[10],15.6%
same,Activity,[11],26.4%
same,Activity,[12],58.89%
same,Activity,[13],60.14%
same,viability at 1 µM,[14],81.6%
same,Activity,[15],43.62%
same,Activity,[16],60%
same,IC50,[2],0.209 µM
same,Activity,[17],24.92%
same,Activity,[18],5.96%
same,Activity,[19],1.72%
same,viability at 20 µM,[20],31.5%
same,late apoptotic cells %,[21],8.32%
same,Activity,[22],30.4%
same,viability at 40 µM,[23],8.82%
same,late apoptotic cells %,[24],6.94%
same,IC50,[1],38.6 µM
same,Activity,[25],Dose-dependent effect
same,Activity,[26],34.38%
same,Activity,[27],0.59%
same,Activity,[28],25.79%
same,Activity,[29],12.1%
same,Activity,[30],59.22%
same,Activity,[31],17.63%
same,viability at 0.1 µM,[32],86.7%
same,Activity,[33],2.15%
same,Activity,[34],40.7%
same,Activity,[35],15.36%
same,Activity,[36],14.99%
same,Activity,[37],2.16%
same,Activity,[3],Non-Toxic
same,Activity,[38],24.49%
same,late apoptotic cells %,[39],48.7%
same,Activity,[40],4.21%
same,viability at 10 µM,[41],70.2%
